Bioassay records deposited in PubChem by several laboratories.
The entries come from a sample that favours hits as a whole.
L major viab – Leishmania major promastigote growth inhibition; Leishmania major promastigotes, resazurin fluorescence viability; 9% of 200,000 active; inhibition, % at 10 µM; in the data active = inhibition above about 50%;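 also: promastigotes grown with compound for 44 hours at 28 °C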
Lipid droplet – modulators of hepatic lipid droplet formation; AML12 mouse hepatocytes, oleate lipid droplets, BODIPY imaging; AID 1656; inhibition, % at 6.5 µM; 0.4% of 240,000 active;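 active = lipid droplet intensity inhibited by at least 50%, with more than 500 cells counted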
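Material – mouse AML12 hepatocyte cell line, fixed after treatment · Compound dosing – one dose, 6.5 µM compound · Times – compound with oleate, overnight · Measured by – Image-based BODIPY and DAPI two-channel analysis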
MPTP block – blocks calcium-induced mitochondrial swelling | AID 602449 | isolated mouse mitochondria, Ca2+ swelling absorbance, 30 min | 1.4% of 360,000 active | inhibition, % at 10 µM;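 active = inhibition of 50% or more, scaled per plate between neutral and stimulator controls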;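 also: 0% = DMSO wells given calcium and 100% = 1 mM EGTA wells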
DTT redox prof – compounds producing H2O2 with reducing agent – biochemical, NIH compound library profiling, artefact control for MLSCN library redox annotation, primary screen; DTT-dependent redox cycling H2O2, phenol red/HRP absorbance; 100% = 100 µM peroxide control, 0% = buffer; AID 878; 0.03% of 200,000 active; activation, % at 10 µM;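 active = activation of at least 50% relative to the plate's high and low controls in the primary single-dose screen; inactive = activation below 50%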;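 also: compound incubated with DTT at 0.8 mM final as the reducing agent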
T cruzi repl – T. cruzi replication inhibition; T. cruzi beta-gal in NIH3T3, luminescence, 90 h; inhibition, % (test concentration not listed); 1.4% of 300,000 active;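 active = mean inhibition across valid replicates above about 55%, limit read from the data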;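 also: signal also drops with host cell toxicity which is not excluded here; 0% = plate median of DMSO wells and 100% = zero luminescence signal; higher percent means less beta-gal luminescence so fewer parasites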
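Assay system: NIH/3T3 fibroblasts plus reporter T. cruzi. Amount: NIH/3T3 cells, 5,000 per well. Buffer or medium: DMEM, 2% fetal bovine serum. Doses: compound pinned at 50 nL/well, DMSO. Schedule: ≥90 h infection period, 3 h prior cell attachment. Signal: luminescent β-galactosidase signal after 60 min lysis. Read-out: parasite load inhibition, %.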
* = called active by the depositor; · = no result given.

SMILES	L major viab	Lipid droplet	MPTP block	DTT redox prof	T cruzi repl
O=C(N/N=C/c1ccc(OC(F)F)cc1OC(F)F)c1ccc(Br)cc1	5.8	-13.4	17.7	0.4	12.9
Cc1ccc(-n2cccc2/C=C2/C(=N)N3C(=NC2=O)SN=C3S(C)(=O)=O)cc1Cl	-3.0	-3.6	26.1	0.0	·
COc1cc(/C=N/NC(=O)c2cccnc2)ccc1OCC(=O)Nc1ccccc1Cl	-4.5	4.2	-0.5	-1.7	3.6
CC1(C)CC(NC(=O)c2sc3cc(Cl)ccc3c2Cl)CC(C)(C)N1	100.5*	-22.2	20.3	-0.1	29.2
O=C(NCc1ccc2c(c1)OCO2)C1CCCN1C(=O)Nc1ccc(Cl)cc1 (stereo unspecified)	·	-9.5	1.6	·	-0.1
CCCNC(=O)C1CCC(CNS(=O)(=O)c2ccc3c(c2)N(C(C)=O)CCO3)CC1 (stereo unspecified)	·	3.4	0.6	·	4.2
COc1ccc(-c2nc(NC(=O)Cn3c(=O)oc4ccccc43)sc2C)cc1	4.8	-18.9	8.0	0.5	12.6
c1ccc(CCCCNCC2COc3ccccc3O2)cc1 (stereo unspecified)	86.8*	16.9	-2.3	-0.4	30.9
Cc1ccc2nc(-c3ccc(NC(=S)NC4CC(C)(C)NC(C)(C)C4)cc3)sc2c1	97.6*	30.4	31.7	-1.5	13.9
Oc1ccc(C[C@H]2CNC(=S)N2CC2CCCN2C[C@H](Cc2ccc(O)cc2)N2C[C@H](Cc3ccc(O)cc3)N(CC3CCCCCC3)C2=S)cc1 (stereo partly specified)	·	·	1.5	·	·
CC(C(=O)c1ccc(-c2ccccc2)cc1)[n+]1ccccc1 (stereo unspecified)	34.3	·	-1.2	-0.5	-1.4
COc1ccccc1NC(=O)COc1ccc(Br)cc1CNC1CCCC1	94.5*	24.1	0.5	-0.2	45.3
COc1ccc(C(c2nnnn2C2CCCCC2)N2CCN(c3ccc(OC)cc3)CC2)cc1 (stereo unspecified)	89.1*	1.7	-0.5	1.1	33.6
CC(=O)c1c(C)nc2ccccc2c1N	95.8*	1.8	-1.1	-0.4	0.3
Cc1ccc2cc(C=C(C#N)C#N)c(N3CCCCC3)nc2c1	98.7*	·	0.6	-0.6	-13.2
Cc1ccc(NC(=O)Cc2csc(-c3ccccc3)n2)cc1F	4.3	6.9	25.1	0.5	-7.4
COc1ccc(N(C(=O)Cc2cccs2)C(C(=O)NC2CCCC2)c2ccncc2)cc1 (stereo unspecified)	·	8.2	0.3	·	16.6
CCOC(=O)c1ccc(CNCc2ccccc2)cc1	99.7*	-12.5	-0.2	0.3	9.5
COc1ccc(-c2nc(NC(=O)C3CCN(c4nc5ccccc5o4)CC3)sc2C)cc1	78.9*	·	2.8	1.0	45.8
CC(=O)Nc1ccc(NC(=O)c2ccc(-c3ccnn3C)c3ccoc23)cc1	·	·	-1.0	·	·
COC(=O)c1c(C)[nH]c(C)c1-c1cccc([N+](=O)[O-])c1	20.6	-3.4	-0.8	-0.3	9.3
O=C(NC1CCCC1)C(=O)N(Cc1cccnc1)C(C(=O)NCC1CCCO1)c1ccco1 (stereo unspecified)	-5.9	1.6	2.5	-0.8	0.4
CN(Cc1ccccc1)C(=O)c1nc2ccccn2c1CN1CCC(N2CCOCC2)CC1	·	-5.9	0.4	·	15.6
CCOC(=O)c1cnn(-c2ncnc3sc4c(c23)CCC4)c1N	2.9	·	1.0	-0.7	1.7
COc1n[nH]c(C(=O)Nc2nc3ccccc3s2)c1[N+](=O)[O-]	70.1*	4.4	5.2	0.0	2.7
SMILES	L major viab	Lipid droplet	MPTP block	DTT redox prof	T cruzi repl
O=S(=O)(c1cccc(F)c1)N1CCN(Cc2cc3c(cc2Br)OCCO3)CC1	·	·	0.4	·	·
C/C(=N\NC(=O)COc1ccc(C(C)(C)C)cc1)c1ccc(-n2ccnc2)cc1	52.4*	-0.6	1.0	-0.3	12.7
CC(C)(C)C(=O)N1CCc2cc(-c3csc(N)n3)ccc21	58.6*	·	-3.4	2.2	7.9
O=S(=O)(c1ccc2c(c1)C(=NO)c1cc(S(=O)(=O)N3CCCCC3)ccc1-2)N1CCCCC1	42.1	·	17.8	-11.8	76.9*
Cc1cc(C)c2nc(-c3ccncc3)cc(C(=O)N3CCN(Cc4ccccc4Cl)CC3)c2c1	·	7.8	-2.1	·	61.1*
CN(C)CCN(C(=O)c1ccc(S(=O)(=O)N(C)c2ccccc2)cc1)c1nc2ccc(Cl)cc2s1	·	-1.8	1.3	·	62.7*
O=[N+]([O-])c1nn(-c2ccc3c(c2)OCCO3)n(O)c1=Nc1ccccc1	97.1*	15.3	-1.1	0.8	41.0
O=C1S/C(=C\c2ccccc2)C(=O)N1CC(O)Cn1c2ccccc2c2ccccc21 (stereo unspecified)	26.5	-25.0	-0.2	1.4	57.9*
Cc1cccc(-c2noc(CCCC(=O)NC3CCCCC3)n2)c1	·	12.6	0.0	·	7.0
Cc1cccn2c(CN3CCNC(=O)CC3)c(C(=O)N(C)CCc3ccccc3)nc12	5.5	-1.7	1.3	1.0	-0.5
COc1ccc(OC)c(/C=C/C(=O)NCCc2nc3ccccc3[nH]2)c1	·	-2.1	1.2	·	9.0
CCOc1ccccc1N1CC(C(=O)NCCOc2ccccc2OC)CC1=O (stereo unspecified)	·	10.2	-0.5	·	-5.5
CCOC(=O)c1c(-c2ccc(F)cc2)csc1NC(=O)CCN1C(=O)c2ccccc2C1=O	-1.7	-4.2	0.7	0.5	7.0
CCOC(=O)Cc1csc(NS(=O)(=O)c2ccc(Cl)cc2)n1	50.4*	-6.2	1.0	-0.6	-6.2
CC1C/C(=N/Nc2nc3ccccc3[nH]2)CC(C)(C)C1 (stereo unspecified)	84.9*	15.5	4.0	0.0	18.7
O=C(NCc1ccccc1F)c1ccc(S(=O)(=O)N2CCCCCC2)cc1	·	·	-0.4	·	·
Cc1ccc(C)c(N2C(=O)c3cc(N4CCOCC4)c([N+](=O)[O-])cc3C2=O)c1	55.3*	-3.0	7.6	0.3	-10.3
O=C(CNCCC1=CCCCC1)Nc1ccc(N2CCCCCC2)cc1	84.7*	·	17.6	-5.2	37.4
CCN(CC)c1ccc(/C=N/NC(=O)CCC(=O)NCc2ccccc2)c(O)c1	97.6*	2.2	-0.4	0.2	26.9
Cn1ncc([N+](=O)[O-])c1C(=O)Nc1nc2ccccc2n1CCN1CCCCC1	8.1	·	0.7	1.2	1.3
Cc1ccc(NC(=O)c2cc(-c3ccccc3)nn2-c2ccccc2)cc1	16.5	29.1	1.7	0.1	12.6
CN(Cc1ccco1)C(=O)[C@H](Cc1ccccc1)NC(=O)CC[C@H]1O[C@@H](n2ccc(=O)[nH]c2=O)[C@H](O)[C@@H]1O	·	·	-0.2	·	·
Cc1ccc(C(=O)/C=C/c2ccccc2)o1	82.6*	7.0	-1.5	-1.2	-19.6
